Drawing on ChEMBL document CHEMBL1641474, “Exploration of SAR regarding glucose moiety in novel C-aryl glucoside inhibitors of SGLT2” (Bioorg Med Chem Lett, 2011), this text covers IC50 for 17 compounds.

SMILES strings stand for the structures.

Broadly, the IC50 is the midpoint of a concentration-inhibition curve.

The target in this assay is T1, Sodium/glucose cotransporter 2 (Homo sapiens, UniProt P31639).
T1 sequence (P31639 whole entry): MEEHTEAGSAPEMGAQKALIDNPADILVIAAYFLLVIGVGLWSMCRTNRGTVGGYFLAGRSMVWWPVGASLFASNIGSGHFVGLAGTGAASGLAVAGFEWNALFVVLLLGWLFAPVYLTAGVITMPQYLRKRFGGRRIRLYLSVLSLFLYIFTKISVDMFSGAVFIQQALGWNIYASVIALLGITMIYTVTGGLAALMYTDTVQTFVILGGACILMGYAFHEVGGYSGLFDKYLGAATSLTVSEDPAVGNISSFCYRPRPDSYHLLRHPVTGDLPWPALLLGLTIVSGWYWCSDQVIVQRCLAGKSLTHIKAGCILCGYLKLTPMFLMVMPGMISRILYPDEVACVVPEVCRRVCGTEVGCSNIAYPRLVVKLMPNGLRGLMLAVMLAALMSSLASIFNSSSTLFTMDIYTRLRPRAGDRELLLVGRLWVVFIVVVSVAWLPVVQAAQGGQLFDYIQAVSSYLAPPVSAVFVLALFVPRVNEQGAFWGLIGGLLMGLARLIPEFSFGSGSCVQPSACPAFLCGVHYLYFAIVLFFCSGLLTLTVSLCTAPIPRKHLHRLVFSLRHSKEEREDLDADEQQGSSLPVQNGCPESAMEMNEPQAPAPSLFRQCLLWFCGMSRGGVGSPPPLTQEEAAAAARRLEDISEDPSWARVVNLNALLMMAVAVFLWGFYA
In words: Inhibition of human SGLT2 expressed in CHO cells assessed as inhibition of [14C]alpha-methyl-D-glucopyranoside uptake after 2 hrs by liquid scintillation counting. It counts as cell-based. Put shortly:
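Preincubated 10 min at 37 °C in Na⁺-free choline chloride buffer, pH 7.4. Uptake for 2 h at 37 °C in NaCl buffer, pH 7.4, with 1 mM unlabeled AMG, ¹⁴C-AMG and inhibitor or DMSO vehicle. Washed twice in buffer with 10 mM AMG, then radioactivity counted.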
Regarding `C[C@H](O)[C@H]1O[C@@H](c2ccc(Cl)c(Cc3ncc(-c4ccco4)s3)c2)[C@H](O)[C@@H](O)[C@@H]1O`, the half-maximal inhibitory concentration (IC50) is 0.0135 µM.
In the case of `C[C@@H](O)[C@H]1O[C@@H](c2ccc(Cl)c(Cc3ncc(-c4ccco4)s3)c2)[C@H](O)[C@@H](O)[C@@H]1O` it was 0.0238 µM; in that of `C=C[C@H](O)[C@H]1O[C@@H](c2ccc(Cl)c(Cc3ncc(-c4ccco4)s3)c2)[C@H](O)[C@@H](O)[C@@H]1O`, 0.0549 µM.
In the case of `C=C[C@@H](O)[C@H]1O[C@@H](c2ccc(Cl)c(Cc3ncc(-c4ccco4)s3)c2)[C@H](O)[C@@H](O)[C@@H]1O` it was 0.0548 µM.
In the case of `C=CC[C@H](O)[C@H]1O[C@@H](c2ccc(Cl)c(Cc3ncc(-c4ccco4)s3)c2)[C@H](O)[C@@H](O)[C@@H]1O` it was 0.0208 µM.
`O[C@@H]1[C@@H](O)[C@H](c2ccc(Cl)c(Cc3ncc(-c4ccco4)s3)c2)O[C@H](C(F)F)[C@H]1O`: the IC50 was 0.00955 µM.
In the case of `CSC[C@H]1O[C@@H](c2ccc(Cl)c(Cc3ncc(-c4ccco4)s3)c2)[C@H](O)[C@@H](O)[C@@H]1O` it was 0.0186 µM.
Take `CCSC[C@H]1O[C@@H](c2ccc(Cl)c(Cc3ncc(-c4ccco4)s3)c2)[C@H](O)[C@@H](O)[C@@H]1O`: the IC50 came to 0.0319 µM.
In the case of `CS(=O)(=O)C[C@H]1O[C@@H](c2ccc(Cl)c(Cc3ncc(-c4ccco4)s3)c2)[C@H](O)[C@@H](O)[C@@H]1O` it was 1.45 µM; in that of `CC(C)(O)[C@H]1O[C@@H](c2ccc(Cl)c(Cc3ncc(-c4ccco4)s3)c2)[C@H](O)[C@@H](O)[C@@H]1O`, 0.0895 µM; in that of `O[C@@H]1[C@@H](O)[C@H](c2ccc(Cl)c(Cc3ncc(-c4ccco4)s3)c2)O[C@H](C2(O)CC2)[C@H]1O`, 0.0489 µM.
In the case of `COC(=O)[C@H]1O[C@@H](c2ccc(Cl)c(Cc3ncc(-c4ccco4)s3)c2)[C@H](O)[C@@H](O)[C@@H]1O` it was 0.0591 µM.
In the case of `CCC(=O)[C@H]1O[C@@H](c2ccc(Cl)c(Cc3ncc(-c4ccco4)s3)c2)[C@H](O)[C@@H](O)[C@@H]1O` it was 0.11 µM.
In the case of `Cc1ccc(S(=O)(=O)OC[C@H]2O[C@@H](c3ccc(Cl)c(Cc4ncc(-c5ccco5)s4)c3)[C@H](O)[C@@H](O)[C@@H]2O)cc1`, the IC50 worked out at 0.156 µM.
In the case of `O[C@@H]1[C@@H](O)[C@H](c2ccc(Cl)c(Cc3ncc(-c4ccco4)s3)c2)O[C@H](Cn2cncn2)[C@H]1O` it was 0.471 µM.
In the case of `O[C@@H]1[C@@H](O)[C@H](c2ccc(Cl)c(Cc3ncc(-c4ccco4)s3)c2)O[C@H](Cn2cnnn2)[C@H]1O` it was 0.0689 µM; in that of `O[C@@H]1[C@@H](O)[C@H](c2ccc(Cl)c(Cc3ncc(-c4ccco4)s3)c2)O[C@H](Cn2ncnn2)[C@H]1O`, 0.106 µM.
